Source: ChEMBL document CHEMBL4425163, “Structure elucidation of anti-methicillin resistant Staphylococcus aureus (MRSA) flavonoids from balsam poplar buds” (Bioorg Med Chem, 2016)
In brackets after ≈: the same amount, converted by molar mass.

Columns and labels:
[1] = tested on: Staphylococcus aureus; assay: Antibacterial activity against methicillin resistant Staphylococcus aureus clinical isolate 2 incubated […] by microdilution resazurin assay; format: functional
[2] = tested on: Staphylococcus aureus; assay: Antibacterial activity against methicillin resistant Staphylococcus aureus clinical isolate 5 incubated […] by microdilution resazurin assay; format: functional
[3] = Cytotoxicity against human WS1 cells by resazurin reduction assay; format: cell-based
In short: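 WS1 human fibroblast line; resazurin reduction test, slightly modified from an earlier method. Etoposide served as positive control.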

[4] = tested on: Staphylococcus aureus; assay: Antibacterial activity against Staphylococcus aureus ATCC 25923 incubated […] by microdilution resazurin assay; format: functional
[5] = tested on: Staphylococcus aureus; assay: Antibacterial activity against methicillin resistant Staphylococcus aureus clinical isolate 7 incubated […] by microdilution resazurin assay; format: functional
[6] = tested on: Staphylococcus aureus; assay: Antibacterial activity against methicillin resistant Staphylococcus aureus clinical isolate 9 incubated […] by microdilution resazurin assay; format: functional
[7] = tested on: Staphylococcus aureus; assay: Antibacterial activity against methicillin resistant Staphylococcus aureus clinical isolate 6 incubated […] by microdilution resazurin assay; format: functional
[8] = tested on: Staphylococcus aureus; assay: Antibacterial activity against methicillin resistant Staphylococcus aureus clinical isolate 1 incubated […] by microdilution resazurin assay; format: functional
[9] = tested on: Staphylococcus aureus; assay: Antibacterial activity against methicillin resistant Staphylococcus aureus clinical isolate 8 incubated […] by microdilution resazurin assay; format: functional
[10] = tested on: Staphylococcus aureus; assay: Antibacterial activity against methicillin resistant Staphylococcus aureus clinical isolate 3 incubated for 7 to 14 days by microdilution resazurin assay
[11] = tested on: Staphylococcus aureus; assay: Antibacterial activity against methicillin resistant Staphylococcus aureus clinical isolate 4 incubated for 7 to 14 days by microdilution resazurin assay
[12] = tested on: Staphylococcus aureus; assay: Antibacterial activity against methicillin resistant Staphylococcus aureus clinical isolate 10 incubated […] by microdilution resazurin assay; format: functional
[13] = Staphylococcus aureus, isolate 2, read-out: MIC
[14] = Staphylococcus aureus, isolate 5, read-out: MIC
[15] = Staphylococcus aureus, ATCC 25923, read-out: MIC
[16] = Staphylococcus aureus, isolate 7, read-out: MIC
[17] = Staphylococcus aureus, isolate 9, read-out: MIC
[18] = Staphylococcus aureus, isolate 6, read-out: MIC
[19] = Staphylococcus aureus, isolate 1, read-out: MIC
[20] = Staphylococcus aureus, isolate 8, read-out: MIC
[21] = Staphylococcus aureus, isolate 10, read-out: MIC

| Molecule | MIC [1, 13] | MIC [2, 14] | IC50 ([3]; Homo sapiens, WS1) | MIC [4, 15] | MIC [5, 16] | MIC [6, 17] | MIC [7, 18] | MIC [8, 19] | MIC [9, 20] | MIC [10] | MIC [11] | MIC [12, 21] | MIC [9] | other results |
| --- | --- | --- | --- | --- | --- | --- | --- | --- | --- | --- | --- | --- | --- | --- |
| COc1cc(O)c(C(=O)CCc2ccc(O)cc2)c2c1CCC(c1ccc(O)cc1)O2 (configuration not stated) | 50 µM (≈ 21 µg/mL) | > 50 µM | > 10 µM | > 50 µM | 50 µM (≈ 21 µg/mL) | > 50 µM | 50 µM (≈ 21 µg/mL) | > 50 µM | > 50 µM | > 50 µM | > 50 µM | > 50 µM |  |  |
| COc1cc(O)c(C(=O)CCc2ccc(O)cc2)c(O)c1C/C=C/c1ccc(O)cc1 | 50 µM (≈ 21 µg/mL) | 50 µM (≈ 21 µg/mL) | > 10 µM | > 50 µM | 50 µM (≈ 21 µg/mL) | > 50 µM | 50 µM (≈ 21 µg/mL) | > 50 µM | 50 µM (≈ 21 µg/mL) | 50 µM (≈ 21 µg/mL) | 50 µM (≈ 21 µg/mL) | 50 µM (≈ 21 µg/mL) |  |  |
| GENTAMICIN |  |  |  |  |  |  |  |  |  |  |  |  | 0.09 µM | MIC [1]: 0.04 µM; MIC [2]: 0.08 µM; MIC [4]: 0.03 µM; MIC [5]: 0.07 µM; MIC [6]: 0.07 µM; MIC [7]: 0.05 µM; MIC [8]: 0.05 µM; MIC [12]: 0.07 µM |
| O=C(CCc1ccccc1)c1c(O)cc2c(c1O)CC(O)C(c1ccc(O)cc1)O2 (stereo in doubt; (-)-17) | 50 µM (≈ 20.3 µg/mL) | 50 µM (≈ 20.3 µg/mL) | > 10 µM |  | 25 µM (≈ 10.2 µg/mL) | > 50 µM | 50 µM (≈ 20.3 µg/mL) | 50 µM (≈ 20.3 µg/mL) | > 50 µM | 50 µM (≈ 20.3 µg/mL) | 50 µM (≈ 20.3 µg/mL) | 50 µM (≈ 20.3 µg/mL) |  | MIC [4]: 25 µM (≈ 10.2 µg/mL) |
| O=C(/C=C/c1ccccc1)OCC(C/C=C/c1ccc(O)cc1)C(c1ccc(O)cc1)c1c(O)cc(O)c(C(=O)CCc2ccccc2)c1O (racemic) | 25 µM (≈ 16.8 µg/mL) | 3 µM (≈ 2.01 µg/mL) | > 10 µM | 50 µM (≈ 33.5 µg/mL) | 25 µM (≈ 16.8 µg/mL) | 25 µM (≈ 16.8 µg/mL) | 25 µM (≈ 16.8 µg/mL) | 25 µM (≈ 16.8 µg/mL) | 25 µM (≈ 16.8 µg/mL) | 13 µM (≈ 8.72 µg/mL) | 25 µM (≈ 16.8 µg/mL) | 25 µM (≈ 16.8 µg/mL) |  |  |
| COc1ccc(CCC(=O)c2c(O)cc(O)c3c2O[C@@H](c2ccc(O)cc2)CC3)cc1 | 13 µM (≈ 5.47 µg/mL) | 13 µM (≈ 5.47 µg/mL) | > 10 µM | 25 µM (≈ 10.5 µg/mL) | 13 µM (≈ 5.47 µg/mL) | 13 µM (≈ 5.47 µg/mL) | 25 µM (≈ 10.5 µg/mL) | 13 µM (≈ 5.47 µg/mL) | 13 µM (≈ 5.47 µg/mL) | 13 µM (≈ 5.47 µg/mL) | 25 µM (≈ 10.5 µg/mL) | 25 µM (≈ 10.5 µg/mL) |  |  |
| O=C(CCc1ccc(O)cc1)c1c(O)cc(O)c2c1O[C@@H](c1ccc(O)cc1)[C@H](C/C=C/c1ccc(O)cc1)C2 | 13 µM (≈ 7 µg/mL) | 13 µM (≈ 7 µg/mL) | > 10 µM | 13 µM (≈ 7 µg/mL) | 6 µM (≈ 3.23 µg/mL) | 13 µM (≈ 7 µg/mL) | 13 µM (≈ 7 µg/mL) | 25 µM (≈ 13.5 µg/mL) | 13 µM (≈ 7 µg/mL) | 13 µM (≈ 7 µg/mL) | 25 µM (≈ 13.5 µg/mL) | 13 µM (≈ 7 µg/mL) |  |  |
| O=C(CCc1ccccc1)c1c(O)cc(O)c2c1OC(c1ccc(O)cc1)C(O)C2 (stereo in doubt; (-)-15) | 25 µM (≈ 10.2 µg/mL) | 25 µM (≈ 10.2 µg/mL) | > 10 µM |  | 25 µM (≈ 10.2 µg/mL) | 50 µM (≈ 20.3 µg/mL) | 50 µM (≈ 20.3 µg/mL) | 50 µM (≈ 20.3 µg/mL) | 50 µM (≈ 20.3 µg/mL) | 50 µM (≈ 20.3 µg/mL) | 50 µM (≈ 20.3 µg/mL) | 25 µM (≈ 10.2 µg/mL) |  |  |
| O=C(CCc1ccccc1)c1c(O)c2c(c3c1OC(c1ccc(O)cc1)C(C/C=C/c1ccc(O)cc1)C3)OC(c1ccc(O)cc1)C(C/C=C/c1ccc(O)cc1)C2 (racemic; form 1) | > 50 µM | > 50 µM |  |  | > 50 µM | > 50 µM | > 50 µM | > 50 µM | > 50 µM | > 50 µM | > 50 µM | > 50 µM |  | IC50 [3]: 2.3 µM |
| O=C(CCc1ccccc1)c1c(O)cc2c(c1O)CC(O)C(c1ccc(O)cc1)O2 (stereo in doubt; (+)-17) |  |  |  | 50 µM (≈ 20.3 µg/mL) |  |  |  |  |  |  |  |  | 50 µM (≈ 20.3 µg/mL) | MIC [5]: 50 µM (≈ 20.3 µg/mL); MIC [12]: >50 µM |
| O=C(CCc1ccccc1)c1c(O)cc(O)c2c1OC(c1ccc(O)cc1)CC2 (stereo in doubt; (-)-12) |  | 6 µM (≈ 2.34 µg/mL) | > 10 µM |  | 6 µM (≈ 2.34 µg/mL) | 13 µM (≈ 5.08 µg/mL) | 13 µM (≈ 5.08 µg/mL) |  |  | 6 µM (≈ 2.34 µg/mL) |  | 13 µM (≈ 5.08 µg/mL) | 6 µM (≈ 2.34 µg/mL) | MIC [1]: 6 µM (≈ 2.34 µg/mL); MIC [8]: 6 µM (≈ 2.34 µg/mL) |
| O=C(CCc1ccccc1)c1c(O)cc(O)c2c1OC(c1ccc(O)cc1)CC2 (single isomer, unassigned; (+)) |  |  |  | 6 µM (≈ 2.34 µg/mL) |  |  |  |  |  |  |  |  | 13 µM (≈ 5.08 µg/mL) | MIC [1]: 13 µM (≈ 5.08 µg/mL); MIC [7]: 25 µM (≈ 9.76 µg/mL); MIC [8]: 13 µM (≈ 5.08 µg/mL) |
